Screens as filed in PubChem.
LANA-nucl inh = inhibitors of KSHV LANA-nucleosome binding, primary screen, biochemical, fluorescence polarization, FITC-LANA1-23, chicken nucleosomes; 0.3% of 51,000 active; FITC-LANA1-23 / chicken nucleosome fluorescence polarization; stronger effect = lower value; z-score (no concentration beside the values);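 active means both repeat wells score below -2 in polarization z-score versus plate sample wells, excluding overly bright wells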
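test system = FITC-LANA peptide and chicken nucleosomes | amount = 240 nM purified chicken nucleosomes (480 nM peptide binding sites), final | reagent = 50 nM FITC-LANA1-23 probe | medium = TEN-BT buffer, pH 7.5 | doses = single compound addition by pin transfer, 100 nL per well | timing = 10–45 min, room temperature | detection = fluorescence polarization | repeats = duplicate plates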
Ab BasE inh = BasE siderophore enzyme inhibitors, primary screen, biochemical, Acinetobacter baumannii ATCC 17978, fluorescence polarization | purified BasE, fluorescence polarization binding displacement | inhibition, % (test concentration not listed) | 0.1% of 84,000 active; in the data active means inhibition above about 25%, passing the limit was not always enough
Of the large screens only hits and unclear results are named; the others gave an inactive call. Only a selection was taken, and hits are over-represented in it overall.

O=c1[nH]c2c(s1)C1c3ccccc3OC3CCCC(S2)C31 (centres undefined)	LANA-nucl inh -9.8
CCc1nc(NN)c2c(n1)-c1ccccc1CC21CCCCC1	none
S=C(c1cccc(OCc2ccccc2)c1)N1CCCCC1	none (no result: LANA-nucl inh)
O=C(O)c1cc(-c2ccccc2)nc2c1cnn2Cc1ccncc1	Ab BasE inh 99 (no result: LANA-nucl inh)
Cc1ccc(/C=N/c2sccc2C#N)cc1	LANA-nucl inh -6.5 (no result: Ab BasE inh)
O=C(CSc1cccc[n+]1[O-])NC(=O)NC1CCCC1	none (no result: LANA-nucl inh)
Cc1ccc(OCC(=O)NC2CCC(C)CC2)cc1C (centres undefined)	none (no result: LANA-nucl inh)
Cc1cc(N2CCCC2)ccc1/C=C/C1=CCN(C)CC1	LANA-nucl inh -4.1
CCCOc1ccc(Cn2cnc3ccccc32)cc1	none
Cc1[nH]n(-c2ccccc2)c(=O)c1C=Nc1ccc(O)cc1	Ab BasE inh 53 (no result: LANA-nucl inh)
Cc1ccc(C)n1-c1ccsc1C(=O)O	LANA-nucl inh -3.7
CC(=O)N(C(C)=O)N1C(=O)c2cccc3c(N4CCOCC4)ccc(c23)C1=O	none (no result: LANA-nucl inh)
O=C1CSCC(=O)N1c1ccc(Cl)cc1	none
N#Cc1ccsc1/N=C/c1ccccc1	none (no result: Ab BasE inh)
CCOC(=O)c1cc(-c2ccc(/C=C(\C#N)C(N)=C(C#N)C#N)o2)ccc1Cl	LANA-nucl inh -4.5
Nc1cc[n+](CC(O)CO)cc1 (centres undefined)	LANA-nucl inh -3.1
Cn1nc(-c2cc(C(F)(F)F)cc(C(F)(F)F)c2)c2ccccc2c1=O	none (no result: LANA-nucl inh)
CN1CCc2ccccc2C1Cc1ccccc1NS(=O)(=O)c1cc(Cl)c(Cl)cc1Cl (centres undefined)	none (no result: Ab BasE inh)
CCOC(=O)c1cc(-c2csc(CS(C)(=O)=O)n2)on1	none (no result: LANA-nucl inh)
CCC(C)NC(=O)Cn1ncc2c1-c1ccccc1OC2 (centres undefined)	none
Cc1ccc(C)n1-c1ccsc1C(=O)CC#N	none (no result: Ab BasE inh)
CC1(c2ccc(Cl)cc2)NC(=O)CS1 (centres undefined)	LANA-nucl inh -2.4
O=c1c2ccccc2ncn1CCOc1ccc(Br)cc1	none (no result: LANA-nucl inh)
Cc1cccc(OCC(=O)NC2CCCC2)c1	Ab BasE inh 29
O=C(Cn1cc(/C=C2\NC(=S)N(c3ccccc3)C2=O)c2ccccc21)NCc1ccco1	LANA-nucl inh -2.3
COc1ccccc1N1CCN(C(=O)c2ccc(Cl)cc2)CC1	none
CC1=CC(C)=N/C1=C/c1c(O)[nH]c(=O)[nH]c1=O	LANA-nucl inh -7.6
O=C(Nc1ccc2c(c1)oc1ccccc12)C1CCCO1 (centres undefined)	none
CN1C2CCC1CC(NC(=O)Cc1ccccc1F)C2 (centres undefined)	none (no result: LANA-nucl inh)
CC(=O)Nc1ccc(-c2nc3cc(C)ccc3o2)cc1	none
Brc1ccc(OCCn2cnc3ccccc32)cc1	Ab BasE inh 39
CC(=O)Nc1ccc2oc(C)nc2c1	Ab BasE inh 37
CCOC(=O)c1ccccc1NC(=O)/C(C#N)=C/c1ccc(-c2ccc(Cl)cc2)o1	LANA-nucl inh -4.3
CC(C)n1ncc2c(C(=O)OCc3ccc(C#N)cc3)cc(-c3ccccc3)nc21	none (no result: LANA-nucl inh)
O=C1c2cccnc2C(=O)N1Cc1ccc(S(=O)(=O)N2CCCCCC2)cc1	none
O=C(CSc1ccccn1)Nc1ncccn1	none
COc1ccc(-c2c3c(=O)n(C)c(=O)n(C)c3c3n2C(C)(C)COC3)cc1	none
CCN(CC)CC(=O)N1c2ccccc2NC(=O)CC1C (centres undefined)	none
CN(C1CCS(=O)(=O)C1)S(C)(=O)=O (centres undefined)	none
COc1cccc(NC(=O)Cn2ncc3c2-c2ccccc2OC3)c1	LANA-nucl inh -2.3
O=C1NC(=O)C(=CN2CCC(Cc3ccccc3)CC2)C(=O)N1	none (no result: LANA-nucl inh)
Cc1nc2ccn(Cc3cccnc3)c(=O)c2cc1C(=O)NCCCc1ccco1	LANA-nucl inh -2.1
O=C(Nc1ccc2c(c1)CCC2)C1CCCO1 (centres undefined)	LANA-nucl inh -2.1
Cn1cccc1CNC1CCCCCCC1	none
O=C(O)c1ccccc1-c1ccccc1C(=O)O	none
COCC(C)NC(=O)c1ccc(OC)cc1OC (centres undefined)	none
Cc1cc(C)nc(Nc2n[nH]c(-c3cccnc3)n2)n1	Ab BasE inh 27
c1ccc(-n2nnnc2NCC(c2ccco2)N2CCCCC2)cc1 (centres undefined)	none (no result: LANA-nucl inh)
CC(CO)(CO)N=Cc1c(O)[nH]c(=O)[nH]c1=O	none
COc1cc2c(cc1OC)-c1c(C#N)c(-c3ccc(C)cc3)c(C(=O)c3cccs3)n1CC2	none (no result: LANA-nucl inh)
O=C(/C=C/c1ccccc1)Nc1cccnc1	Ab BasE inh 36 (no result: LANA-nucl inh)
O=C(/C=C/c1ccccc1)Nc1ccc(O)cc1	none (no result: LANA-nucl inh)
CCN(C(=O)CSC1=N/C(=C\c2ccco2)C(=O)N1c1ccc(OC(F)F)cc1)C1CCS(=O)(=O)C1 (centres undefined)	none (no result: LANA-nucl inh)
O=C1CCC(C(=O)OCN2C(=O)c3ccccc3C2=O)=NN1	none (no result: LANA-nucl inh)
O=C1CC(c2ccccc2O)=NN1	Ab BasE inh 27 (no result: LANA-nucl inh)
O=C(c1ccc2ncsc2c1)N1CCCC1c1cccs1 (centres undefined)	none (no result: LANA-nucl inh)
N#C/C(=C/c1ccc(-c2ccc(S(N)(=O)=O)cc2)o1)C(=O)Nc1cc(Cl)ccc1Cl	LANA-nucl inh -5.7
O=C(NC1CC1)C1CCN(c2nc3cccnc3s2)CC1	none
C=CCn1c(C)c(/C=C/C2=CCN(C)CC2)c2ccccc21	none
N#CC(C#N)=C(N)/C(C#N)=C\c1ccc(-c2ccccc2)o1	none
Cc1ccc2nc(C)n3c4ccccc4c(NC=O)c3c2c1	none (no result: LANA-nucl inh)
O=C1Oc2ccccc2C2c3sc(=O)[nH]c3SC(c3ccccc3)C12 (centres undefined)	none
Cc1cc(C)n2nc(C(=O)NCc3ccc4c(c3)OCO4)nc2n1	none (no result: LANA-nucl inh)
N#Cc1c(-c2ccc(Cl)cc2)cc[nH]c1=O	none (no result: Ab BasE inh)
O=C(c1ccco1)N1CCC(c2nc3ccccc3s2)CC1	none (no result: LANA-nucl inh)
COc1ccc(CN(C)C(=O)c2ccc(C)cc2O)c(OC)c1	none (no result: LANA-nucl inh)
N#C/C(=C\c1ccc(-c2cccc(Cl)c2)o1)C(N)=O	none
CCOC(=O)c1[nH]c2ccc(Br)cc2c1C	none
Cc1cc(C)nc(Nc2n[nH]c(COc3ccc4ccccc4c3)n2)n1	none
Cc1cccc(OCCC(=O)NCC2(N3CCOCC3)CCCCC2)c1	none (no result: LANA-nucl inh)
O=C(Cn1cc(/C=N/NC(=S)Nc2ccccc2)c2ccccc21)NCc1ccco1	none
COC(=O)c1ccc(C)c(NC(=O)C2CC(=O)N(Cc3ccc(C)cc3)C2)c1 (centres undefined)	none (no result: LANA-nucl inh)
O=S1(=O)N=C2CCCCCN2C(c2ccc(N3CCOCC3)cc2)N1 (centres undefined)	none (no result: LANA-nucl inh)
O=C1c2cccc3c(N4CCCCC4)ccc(c23)C(=O)N1c1ccccn1	LANA-nucl inh -6.2
Cc1nonc1NC(=O)CSc1ccccn1	Ab BasE inh 57
Cn1cnnc1SCC(=O)NC(=O)c1ccc(C(C)(C)C)cc1	none (no result: LANA-nucl inh)
COc1ccc(OCCn2cnc3ccccc32)cc1	Ab BasE inh 26
COc1cccc2c1Oc1nn(-c3ccccc3)c(N)c1C2	none
CCOC(=O)c1ccc(-c2ccc(/C=C(\C#N)C(=O)NCc3cccs3)o2)cc1	none
CN(C(=O)COC(=O)c1ccccc1O)C1(C#N)CCCCC1	none (no result: LANA-nucl inh)
CCCn1c2ccccc2c2cnn(CC(=O)N(C)c3ccccc3)c(=O)c21	none
Cc1[nH]n(-c2ccccc2)c(=O)c1/C=N/O	none
Cc1ccc(NC(=O)c2cc3c(=O)n(Cc4ccco4)ccc3nc2C)cc1	none
Cc1oc(-c2ccc(C(=O)NC3CC3)cc2)nc1CS(=O)(=O)c1ccccc1	none
O=C(O)c1ccccc1C1=Nc2ccc(O)cc2Oc2cc(O)ccc21	LANA-nucl inh -6.1
CS(=O)c1scc(-c2ccc(Cl)cc2)c1C#N (centres undefined)	Ab BasE inh 29
